The values below come from PubChem BioAssay AID871 (The Scripps Research Institute Molecular Screening Center, 2007).

Out of some 190,000 compounds screened, about 1,800 (0.95%) were called active. The full list was thinned out, with actives kept by preference. Unmarked numbers belong to inactive results.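 The calls were made as follows: active = activation above the screen-wide mean of compound activation plus 3 SD (cut at about 130% in these data); inactive = the rest.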

This assay can be described thus: IL-6 driven STAT3 reporter potentiators, primary screen, U3A cells, luciferase, luminescence, MLSCN library (AID 871).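 Also: 0% = background luminescence of wells with medium and substrate only.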 To be noted: IL-6 STAT3-luciferase reporter, at 5.6 µM, stronger effect = higher value. In outline:
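Material: STAT3-luciferase reporter U3A cells; Probe or stimulus: IL-6 (33 ng/mL); Incubation: compound pre-incubation 1 h before IL-6, then 6 h stimulation at 37 °C; Technique: luminescence from STAT3-driven luciferase reporter; Evaluation: % activation versus median of IL-6-stimulated wells; Controls: IL-6-only high control.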
Background: In a reporter assay the amount or activity of a reporter protein is the signal.
In the case of `COc1cc(-n2c(=S)[nH]c3ccc(C)cc3c2=O)c(Cl)cc1Cl`, the activation (% of control) was 156% (active).
Regarding `CC(=O)c1c(C)n(C(C)C)c2ccc(O)cc12`, the activation (% of control) was 102%.
Regarding `C/C(CCc1c[nH]c2ccccc12)=N\O`, the activation (% of control) was 98%.
For `CC1=CC(=Cc2sc3ccccc3[n+]2C)C=C(C)O1`, the activation (% of control) was 30.2%.
Next, `CCC/C(=N\O)c1c[nH]c2ccccc12`: 153% (active); `N#CC1=C(N)Oc2c(c(=O)oc3ccccc23)C1c1ccccc1OC(=O)c1cccs1` (stereo not given): 106%.
For `CCOP(=S)(OCC)SCOC(=O)NCC(=O)OC`, the activation (% of control) was 106%.
For `CCOCCc1c(O)[nH]c(=S)[nH]c1=O`, the activation (% of control) was 99.3%.
As for `O=C(Nc1cccc2ccccc12)N1CCC2(CC1)OCCO2`, the activation (% of control) was 105%.
As to `CCOc1ccc(CN(CCCl)CCCl)cc1C(=O)OC`, the activation (% of control) was 96.4%.
